Measured values from ChEMBL document CHEMBL4689842, “EUbOPEN Chemogenomics Library wave 1” (2021).

Test system: Fibroblast
Assay: Multiplex assay against human fibroblast
Assay type: toxicity, cell-based
Outline: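 Phenotypes for tubulin, mitochondrial mass and membrane permeability are expressed as per cents of healthy-nucleus cells. Cells were stained live at seeding with Hoechst33342, BioTracker Green Microtubule Cytoskeleton Dye, MitoTracker Red and Annexin V Alexa Fluor 680, then imaged after compound addition on a CQ1 microscope at 37°C and 5% CO2. Machine-learning gating in CellPathfinder separated Hoechst high-intensity objects from normal cells, divided normal cells by nuclear state (healthy, pyknosed, fragmented) and divided pyknosed cells into mitotic or apoptotic.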

[1] = 12 h, 1 µM, compound concentration 1 uM, replicate 1
[2] = 12 h, 1 µM, compound concentration 1 uM, replicate 2
[3] = 12 h, 10 µM, compound concentration 10 uM, replicate 1
[4] = 12 h, 10 µM, compound concentration 10 uM, replicate 2
[5] = 24 h, 1 µM, compound concentration 1 uM, replicate 1
[6] = 24 h, 1 µM, compound concentration 1 uM, replicate 2
[7] = 24 h, 10 µM, compound concentration 10 uM, replicate 1
[8] = 24 h, 10 µM, compound concentration 10 uM, replicate 2
[9] = 48 h, 1 µM, compound concentration 1 uM, replicate 1
[10] = 48 h, 1 µM, compound concentration 1 uM, replicate 2
[11] = 48 h, 10 µM, compound concentration 10 uM, replicate 1
[12] = 48 h, 10 µM, compound concentration 10 uM, replicate 2

CCOc1cc2ncc(C#N)c(Nc3ccc(OCc4ccccn4)c(Cl)c3)c2cc1NC(=O)/C=C/CN(C)C [NERATINIB]
Population Apoptotic (%) [1]: 55%
Population Fragmented Nuclei (%) [1]: 21%
Population Healthy Nuclei (%) [1]: 37%
Population Hoechst High Intensity Objects (%) [1]: 14%
Population Membrane Permeable-Phenotype (%) [1]: 25%
Population Mitochondria Different-Phenotype (%) [1]: 13%
Population Mitotic Cells (%) [1]: 44%
Population Normal (%) [1]: 85%
Population Pyknosed Nuclei (%) [1]: 41%
Population Tubulin-Different-Phenotype (%) [1]: 58%
Total Cell Count [1]: 134
Population Apoptotic (%) [2]: 11%
Population Fragmented Nuclei (%) [2]: 9%
Population Healthy Nuclei (%) [2]: 82%
Population Hoechst High Intensity Objects (%) [2]: 8%
Population Membrane Permeable-Phenotype (%) [2]: 4%
Population Mitochondria Different-Phenotype (%) [2]: 18%
Population Mitotic Cells (%) [2]: 88%
Population Normal (%) [2]: 91%
Population Pyknosed Nuclei (%) [2]: 9%
Population Tubulin-Different-Phenotype (%) [2]: 15%
Total Cell Count [2]: 64
Population Apoptotic (%) [3]: 45%
Population Fragmented Nuclei (%) [3]: 25%
Population Healthy Nuclei (%) [3]: 44%
Population Hoechst High Intensity Objects (%) [3]: 34%
Population Membrane Permeable-Phenotype (%) [3]: 7%
Population Mitochondria Different-Phenotype (%) [3]: 1%
Population Mitotic Cells (%) [3]: 54%
Population Normal (%) [3]: 65%
Population Pyknosed Nuclei (%) [3]: 30%
Population Tubulin-Different-Phenotype (%) [3]: 13%
Total Cell Count [3]: 621
Population Apoptotic (%) [4]: 12%
Population Fragmented Nuclei (%) [4]: 35%
Population Healthy Nuclei (%) [4]: 50%
Population Hoechst High Intensity Objects (%) [4]: 27%
Population Mitochondria Different-Phenotype (%) [4]: 16%
Population Mitotic Cells (%) [4]: 87%
Population Normal (%) [4]: 72%
Population Pyknosed Nuclei (%) [4]: 13%
Population Tubulin-Different-Phenotype (%) [4]: 42%
Total Cell Count [4]: 109
Population Apoptotic (%) [5]: 64%
Population Fragmented Nuclei (%) [5]: 21%
Population Healthy Nuclei (%) [5]: 40%
Population Hoechst High Intensity Objects (%) [5]: 18%
Population Membrane Permeable-Phenotype (%) [5]: 32%
Population Mitochondria Different-Phenotype (%) [5]: 11%
Population Mitotic Cells (%) [5]: 35%
Population Normal (%) [5]: 81%
Population Pyknosed Nuclei (%) [5]: 37%
Population Tubulin-Different-Phenotype (%) [5]: 53%
Total Cell Count [5]: 129
Population Apoptotic (%) [6]: 23%
Population Fragmented Nuclei (%) [6]: 9%
Population Healthy Nuclei (%) [6]: 76%
Population Hoechst High Intensity Objects (%) [6]: 5%
Population Membrane Permeable-Phenotype (%) [6]: 5%
Population Mitochondria Different-Phenotype (%) [6]: 6%
Population Mitotic Cells (%) [6]: 76%
Population Normal (%) [6]: 94%
Population Pyknosed Nuclei (%) [6]: 14%
Population Tubulin-Different-Phenotype (%) [6]: 11%
Total Cell Count [6]: 73
Population Apoptotic (%) [7]: 52%
Population Fragmented Nuclei (%) [7]: 25%
Population Healthy Nuclei (%) [7]: 48%
Population Hoechst High Intensity Objects (%) [7]: 39%
Population Membrane Permeable-Phenotype (%) [7]: 3%
Population Mitochondria Different-Phenotype (%) [7]: 3%
Population Mitotic Cells (%) [7]: 47%
Population Normal (%) [7]: 60%
Population Pyknosed Nuclei (%) [7]: 26%
Population Tubulin-Different-Phenotype (%) [7]: 15%
Total Cell Count [7]: 651
Population Apoptotic (%) [8]: 12%
Population Fragmented Nuclei (%) [8]: 36%
Population Healthy Nuclei (%) [8]: 49%
Population Hoechst High Intensity Objects (%) [8]: 26%
Population Membrane Permeable-Phenotype (%) [8]: 10%
Population Mitochondria Different-Phenotype (%) [8]: 14%
Population Mitotic Cells (%) [8]: 87%
Population Normal (%) [8]: 73%
Population Pyknosed Nuclei (%) [8]: 14%
Population Tubulin-Different-Phenotype (%) [8]: 34%
Total Cell Count [8]: 124
Population Apoptotic (%) [9]: 61%
Population Fragmented Nuclei (%) [9]: 36%
Population Healthy Nuclei (%) [9]: 45%
Population Hoechst High Intensity Objects (%) [9]: 18%
Population Membrane Permeable-Phenotype (%) [9]: 26%
Population Mitochondria Different-Phenotype (%) [9]: 6%
Population Mitotic Cells (%) [9]: 38%
Population Normal (%) [9]: 81%
Population Pyknosed Nuclei (%) [9]: 18%
Population Tubulin-Different-Phenotype (%) [9]: 51%
Total Cell Count [9]: 122
Population Apoptotic (%) [10]: 33%
Population Fragmented Nuclei (%) [10]: 20%
Population Healthy Nuclei (%) [10]: 76%
Population Hoechst High Intensity Objects (%) [10]: 12%
Population Membrane Permeable-Phenotype (%) [10]: 9%
Population Mitochondria Different-Phenotype (%) [10]: 4%
Population Mitotic Cells (%) [10]: 66%
Population Normal (%) [10]: 87%
Population Pyknosed Nuclei (%) [10]: 2%
Population Tubulin-Different-Phenotype (%) [10]: 14%
Total Cell Count [10]: 123
Population Apoptotic (%) [11]: 55%
Population Fragmented Nuclei (%) [11]: 28%
Population Healthy Nuclei (%) [11]: 42%
Population Hoechst High Intensity Objects (%) [11]: 42%
Population Membrane Permeable-Phenotype (%) [11]: 5%
Population Mitochondria Different-Phenotype (%) [11]: 4%
Population Mitotic Cells (%) [11]: 44%
Population Normal (%) [11]: 57%
Population Pyknosed Nuclei (%) [11]: 28%
Population Tubulin-Different-Phenotype (%) [11]: 11%
Total Cell Count [11]: 626
Population Apoptotic (%) [12]: 62%
Population Fragmented Nuclei (%) [12]: 24%
Population Healthy Nuclei (%) [12]: 56%
Population Hoechst High Intensity Objects (%) [12]: 48%
Population Membrane Permeable-Phenotype (%) [12]: 2%
Population Mitochondria Different-Phenotype (%) [12]: 1%
Population Mitotic Cells (%) [12]: 37%
Population Normal (%) [12]: 51%
Population Pyknosed Nuclei (%) [12]: 19%
Population Tubulin-Different-Phenotype (%) [12]: 18%
Total Cell Count [12]: 814
